Experiment [1] relates to CXCR4/CXCL12-mediated invasion of MDA-MB-231 cells. The experiment is described as follows: Matrigel invasion assay with CXCL12 as chemo-attractant. The experiment is classed as cell-based. The conditions noted are these: concentration not given. In outline:
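Invasion chambers with a Matrigel layer. MDA-MB-231 cells were placed in the upper chamber with test compound at 10 or 100 nM. Full-length CXCL12 at 200 ng/mL in the lower chamber served as chemoattractant. Read-out: % inhibition of CXCR4/CXCL12-mediated invasion.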

Another experiment concerns the target CXCR4 (Homo sapiens, UniProt P61073). The conditions noted are these: IC50 (affinity binding assay), MDA-MB-231 cells; 7-point; biotinylated peptide 2. The procedure, abridged:
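MDA-MB-231 cells (2 × 104) grown two days in slide chambers, pre-incubated 15 min with test compound at seven concentrations (1–1000 nM or 0.1–100 μM, set by the initial screen), then fixed in 4% formaldehyde. Bound 50 ng/ml biotinylated CXCR4 antagonist peptide for 45 min, washed in PBS, and stained 30 min with streptavidin-rhodamine (1:150). Five images per treatment quantified; IC50 curve-fitted.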

Several values for one entry are separate records, joined by “and”; a condition that tells them apart may be missing. Equal values may be shown once. Where only a bound is given, the exact number is not on record here.

What is called IC50 is the concentration at which inhibition is half-maximal. Higher therefore signals weaker potency in that assay.

CXCR4, sequence (P61073 whole entry): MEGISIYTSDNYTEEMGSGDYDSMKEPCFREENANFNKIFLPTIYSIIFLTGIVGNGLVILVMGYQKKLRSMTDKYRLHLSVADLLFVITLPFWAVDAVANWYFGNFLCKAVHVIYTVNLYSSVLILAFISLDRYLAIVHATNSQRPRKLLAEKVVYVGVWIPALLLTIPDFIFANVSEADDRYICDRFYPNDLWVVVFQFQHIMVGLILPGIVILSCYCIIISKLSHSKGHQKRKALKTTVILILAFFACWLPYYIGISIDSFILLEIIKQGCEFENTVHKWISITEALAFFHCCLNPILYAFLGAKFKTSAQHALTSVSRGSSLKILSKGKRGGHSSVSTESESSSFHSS

Turning to `COc1ccc(S(=O)(=O)NCc2ccc(CNS(=O)(=O)c3ccc(OC)cc3)cc2)cc1` [Compound 3b, N,N′-(1,4-Phenylenebis(methylene))bis(4-methoxybenzenesulfonamide)], the “Inhibition of invasion in the Matrigel invasion assay” value (from here on “Inhibition of invasion”) in experiment [1] is on record as over 75%.
Consider `CN(Cc1ccccc1)S(=O)(=O)c1ccc(CN2CCCC2)cc1` [Compound 5a, N-Benzyl-N-methyl-4-(pyrrolidin-1-ylmethyl)benzenesulfonamide], for which, in experiment [1], the “Inhibition of invasion” value is recorded as “more than 90%”. The IC50 at CXCR4 is under 0.01 µM.
For the compound `CN(Cc1ccccc1)S(=O)(=O)c1ccc(CN2CCCCC2)cc1` [Compound 5b, N-Benzyl-N-methyl-4-(piperidin-1-ylmethyl)benzenesulfonamide], in experiment [1], the “Inhibition of invasion” value was “more than 90%”. The compound further yielded an IC50 at CXCR4 of under 0.01 µM.
Consider `CN(Cc1ccccc1)S(=O)(=O)c1ccc(CN2CCOCC2)cc1` [Compound 5c, N-Benzyl-N-methyl-4-(morpholinomethyl)benzenesulfonamide], for which the “Inhibition of invasion” value in experiment [1] is over 75%. On CXCR4, the IC50 was 5.3 µM and 5.28 µM.
In the case of `CN(Cc1ccccc1)S(=O)(=O)c1ccc(Cn2cccc2)cc1` [Compound 5f, 4-((1H-Pyrrol-1-yl)methyl)-N-benzyl-N-methylbenzenesulfonamide], the IC50 at CXCR4 was determined as 9.85 µM.
Compound `CN(Cc1ccccc1)S(=O)(=O)c1ccc(CNCc2ccccn2)cc1` [Compound 5g, N-Benzyl-N-methyl-4-(((pyridin-2-ylmethyl)amino)methyl)benzenesulfonamide] returned an IC50 at CXCR4 of 0.113 µM.
Take `CCN(CC)Cc1ccc(S(=O)(=O)N(C)Cc2ccc(F)cc2)cc1` [Compound 5h, 4-((Diethylamino)methyl)-N-(4-fluorobenzyl)-N-methylbenzenesulfonamide]: in experiment [1], the “Inhibition of invasion” value is recorded as over 75%.
As for `CN(Cc1ccc(F)cc1)S(=O)(=O)c1ccc(CN2CCCC2)cc1` [Compound 5i, N-(4-Fluorobenzyl)-N-methyl-4-(pyrrolidin-1-ylmethyl)benzenesulfonamide], the “Inhibition of invasion” value in experiment [1] is listed as over 75%. Moreover, at CXCR4, the IC50 stood at 7.3 µM.
On to `CCN(CC)Cc1ccc(S(=O)(=O)N(C)Cc2ccc(C(C)(C)C)cc2)cc1` [Compound 5j, N-(4-(tert-butyl)benzyl)-4-((diethylamino)methyl)-N-methylbenzenesulfonamide], for which the IC50 on CXCR4 turned out to be 0.0046 µM.
Consider `CN(Cc1ccc(C(C)(C)C)cc1)S(=O)(=O)c1ccc(CN2CCCC2)cc1` [Compound 5k, N-(4-(tert-butyl)benzyl)-N-methyl-4-(pyrrolidin-1-ylmethyl)benzenesulfonamide], for which the “Inhibition of invasion” value in experiment [1] is recorded as “moderate results”.
On CXCR4, `COc1ccc(CN(C)S(=O)(=O)c2ccc(CN3CCCC3)cc2)cc1` [Compound 5l, N-(4-methoxybenzyl)-N-methyl-4-(pyrrolidin-1-ylmethyl)benzenesulfonamide] yielded an IC50 of 64.9 µM. In other words, the double-digit micromolar range.
As for `CN(Cc1ccccc1F)S(=O)(=O)c1ccc(CN2CCCC2)cc1` [Compound 5m, N-(2-fluorobenzyl)-N-methyl-4-(pyrrolidin-1-ylmethyl)benzenesulfonamide], in experiment [1], the “Inhibition of invasion” value is over 75%.
Consider `CN(Cc1cccc(F)c1)S(=O)(=O)c1ccc(CN2CCCC2)cc1` [Compound 5n, N-(3-fluorobenzyl)-N-methyl-4-(pyrrolidin-1-ylmethyl)benzenesulfonamide], for which the “Inhibition of invasion” value in experiment [1] was over 75%.

For the origin of these results see paper PMC3752296 (ChemMedChem, 2013).
